# Key:
# Assay type in all cases: functional
# [1] = tested on: Plasmodium falciparum; assay: Antimalarial activity against ring stage chloroquine-resistant Plasmodium falciparum W2 preincubated for 48 hrs measured after 48 hrs in presence of 10% human serum by YOYO-1 dye-based FACS analysis
# In short: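 Sorbitol-synchronized ring-stage W2 parasites at 0.1% parasitemia grown 48 h in RPMI-1640 + 10% human serum under 3% O2/6% CO2/91% N2 with inhibitors (from 1000× DMSO stocks), no media change. Fixed 48 h in 1% formaldehyde/PBS pH 7.4 at room temperature. Stained with 1 nM YOYO-1 in 0.1% Triton X-100/PBS. Parasitemia read by flow cytometry.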
# [2] = Antioxidant activity assessed as inhibition of DPPH radical generation at 1 mg/ml after 20 mins under dark condition by UV-Visible spectrophotometric analysis relative to control
# In short: (§1)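 Test compounds were made up in ethanol at 1.0, 2.0, 3.0, 4.0 and 5.0 mg/mL (solution concentrations before mixing). 1 mL of each was shaken with 4 mL of 0.1 mM ethanolic DPPH and kept in the dark at room temperature for 20 min. The decrease in A517 was read against an ethanol baseline. A DPPH blank had no compound. Scavenging % = [(Ac − As)/Ac] × 100.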
# [3] = Antioxidant activity assessed as DPPH radical scavenging activity after 20 mins under dark condition by UV-Visible spectrophotometric analysis; in short: as §1
# [4] = Antioxidant activity assessed as inhibition of DPPH radical generation at 3 mg/ml after 20 mins under dark condition by UV-Visible spectrophotometric analysis relative to control; in short: as §1
# [5] = Antioxidant activity assessed as inhibition of DPPH radical generation at 4 mg/ml after 20 mins under dark condition by UV-Visible spectrophotometric analysis relative to control; in short: as §1
# [6] = Antioxidant activity assessed as inhibition of DPPH radical generation at 2 mg/ml after 20 mins under dark condition by UV-Visible spectrophotometric analysis relative to control; in short: as §1
# [7] = Antioxidant activity assessed as inhibition of DPPH radical generation at 5 mg/ml after 20 mins under dark condition by UV-Visible spectrophotometric analysis relative to control; in short: as §1
# [8] = Antioxidant activity assessed as inhibition of DPPH radical generation at 0.03 mg/ml after 20 mins under dark condition by UV-Visible spectrophotometric analysis relative to control
# [9] = Antioxidant activity assessed as inhibition of DPPH radical generation at 0.01 mg/ml after 20 mins under dark condition by UV-Visible spectrophotometric analysis relative to control
# [10] = Antioxidant activity assessed as inhibition of DPPH radical generation at 0.05 mg/ml after 20 mins under dark condition by UV-Visible spectrophotometric analysis relative to control
# [11] = Antioxidant activity assessed as inhibition of DPPH radical generation at 0.04 mg/ml after 20 mins under dark condition by UV-Visible spectrophotometric analysis relative to control
# [12] = Antioxidant activity assessed as inhibition of DPPH radical generation at 0.02 mg/ml after 20 mins under dark condition by UV-Visible spectrophotometric analysis relative to control
SMILES,MIC99 [1] [µM],inhibition [2] [%],IC50 [3] [mM],inhibition [4] [%],inhibition [5] [%],inhibition [6] [%],inhibition [7] [%],inhibition [8] [%],inhibition [9] [%],inhibition [10] [%],inhibition [11] [%],inhibition [12] [%]
C=C[C@H]1CN2CC[C@H]1C[C@H]2[C@H](O)c1ccnc2ccc(OC)cc12 [QUININE],0.83,–,–,–,–,–,–,–,–,–,–,–
CC(=O)c1ccc(NC(=O)C(CC(C)C)N(C(=O)c2ccccc2)S(=O)(=O)c2ccc(C)cc2)cc1 (stereo unspecified),0.17,54,11,63.1,67.2,58.1,71.3,–,–,–,–,–
CC(=O)c1ccc(NC(=O)C(Cc2ccccc2)N(C(=O)c2ccccc2)S(=O)(=O)c2ccccc2)cc1 (stereo unspecified),0.9,2.18,11,7.21,9.28,4.37,11,–,–,–,–,–
CCC(C)C(C(=O)Nc1ccc(C(C)=O)cc1)N(C(=O)c1ccccc1)S(=O)(=O)c1ccc([N+](=O)[O-])cc1 (stereo unspecified),0.2,28.6,50,42.1,48.4,31.7,53.2,–,–,–,–,–
CCC(C)C(C(=O)Nc1ccc(C(C)=O)cc1)N(C(=O)c1ccccc1)S(=O)(=O)c1ccc(C)cc1 (stereo unspecified),5.11,18.6,10,33.4,41,25.7,47.3,–,–,–,–,–
CC(=O)c1ccc(NC(=O)C2CC(O)CN2S(=O)(=O)c2ccc([N+](=O)[O-])cc2)cc1 (stereo unspecified),0.32,43.2,7.1,58.7,60.1,–,70.7,–,–,–,–,–
CC(=O)c1ccc(NC(=O)C(Cc2ccccc2)N(C(=O)c2ccccc2)S(=O)(=O)c2ccc([N+](=O)[O-])cc2)cc1 (stereo unspecified),0.08,19.3,39,34.5,40,26.8,49.2,–,–,–,–,–
CC(=O)c1ccc(NC(=O)CN(C(=O)c2ccccc2)S(=O)(=O)c2ccccc2)cc1,0.97,40.5,32,40.7,40.9,40.5,45.4,–,–,–,–,–
CC(=O)c1ccc(NC(=O)C(Cc2ccccc2)N(C(=O)c2ccccc2)S(=O)(=O)c2ccc(C)cc2)cc1 (stereo unspecified),0.78,25.4,7.6,39.6,48.5,32.7,53.6,–,–,–,–,–
CC(=O)c1ccc(NC(=O)C(Cc2c[nH]c3ccccc23)N(C(=O)c2ccccc2)S(=O)(=O)c2ccc([N+](=O)[O-])cc2)cc1 (stereo unspecified),–,22.1,0.73,23.5,24,22.9,24.3,–,–,–,–,–
CC(=O)c1ccc(NC(=O)C(C(C)C)N(C(=O)c2ccccc2)S(=O)(=O)c2ccccc2)cc1 (stereo unspecified),1.7,32.1,13,47.5,52.2,41.3,54.2,–,–,–,–,–
CC(=O)c1ccc(NC(=O)C2CCCN2S(=O)(=O)c2ccc([N+](=O)[O-])cc2)cc1 (stereo unspecified),6.74,22.7,19,24.3,25.3,23.5,25.6,–,–,–,–,–
CC(=O)c1ccc(NC(=O)C(Cc2c[nH]c3ccccc23)N(C(=O)c2ccccc2)S(=O)(=O)c2ccc(C)cc2)cc1 (stereo unspecified),–,39.5,0.045,39.5,39.5,58,39.5,–,–,–,–,–
CC(=O)c1ccc(NC(=O)C(C(C)C)N(C(=O)c2ccccc2)S(=O)(=O)c2ccc(C)cc2)cc1 (stereo unspecified),2.82,15.6,12,29.7,36.6,22.7,42.7,–,–,–,–,–
CC(=O)c1ccc(NC(=O)C(C(C)C)N(C(=O)c2ccccc2)S(=O)(=O)c2ccc([N+](=O)[O-])cc2)cc1 (stereo unspecified),1.57,29.8,6.8,29.8,27.2,29.8,27.4,–,–,–,–,–
CC(=O)c1ccc(NC(=O)C(CC(C)C)N(C(=O)c2ccccc2)S(=O)(=O)c2ccc([N+](=O)[O-])cc2)cc1 (stereo unspecified),0.06,45,8.4,62.3,71,–,81.3,–,–,–,–,–
CC(=O)c1ccc(NC(=O)C2CC(O)CN2S(=O)(=O)c2ccc(C)cc2)cc1 (stereo unspecified),2.27,12.4,25,12.7,12.9,12.5,13,–,–,–,–,–
CC(=O)c1ccc(NC(=O)C2CC(O)CN2S(=O)(=O)c2ccccc2)cc1 (stereo unspecified),0.16,40.2,3.8,49.8,54.5,57,58.7,–,–,–,–,–
O=C1O[C@H]([C@@H](O)CO)C(O)=C1O [ASCORBIC ACID],–,–,0.34,–,–,–,–,25,15,40,30,20
CC(=O)c1ccc(NC(=O)CN(C(=O)c2ccccc2)S(=O)(=O)c2ccc([N+](=O)[O-])cc2)cc1,0.18,20.6,58,20.6,20.7,20.6,20.7,–,–,–,–,–
CC(=O)c1ccc(NC(=O)C(CC(C)C)N(C(=O)c2ccccc2)S(=O)(=O)c2ccccc2)cc1 (stereo unspecified),0.26,27.7,3.2,40.7,46.9,54.2,52.2,–,–,–,–,–
CC(=O)c1ccc(NC(=O)C(Cc2c[nH]c3ccccc23)N(C(=O)c2ccccc2)S(=O)(=O)c2ccccc2)cc1 (stereo unspecified),–,31.7,51,47,54.1,39.4,61.2,–,–,–,–,–
CC(=O)c1ccc(NC(=O)CN(C(=O)c2ccccc2)S(=O)(=O)c2ccc(C)cc2)cc1,0.72,17.9,102,18.2,18.4,18.1,18.7,–,–,–,–,–
CC(=O)c1ccc(NC(=O)C2CCCN2S(=O)(=O)c2ccc(C)cc2)cc1 (stereo unspecified),1.45,20.6,36,20.7,20.7,20.7,20.7,–,–,–,–,–
CCN(CC)CCCC(C)Nc1ccnc2cc(Cl)ccc12 (stereo unspecified) [CHLOROQUINE],0.06,–,–,–,–,–,–,–,–,–,–,–
CCC(C)C(C(=O)Nc1ccc(C(C)=O)cc1)N(C(=O)c1ccccc1)S(=O)(=O)c1ccccc1 (stereo unspecified),1.25,9.71,8.6,14.2,15.5,11.3,16.8,–,–,–,–,–
CC(=O)c1ccc(NC(=O)C2CCCN2S(=O)(=O)c2ccccc2)cc1 (stereo unspecified),0.11,22.8,69,29.1,33.4,25.8,35.7,–,–,–,–,–

# — ChEMBL document CHEMBL4033670, “Synthesis, characterization, molecular docking and in vitro antimalarial properties of new carboxamides bearing sulphonamide” (Eur J Med Chem, 2017)
